# Hits are enriched below; roughly 4% of the tested compounds scored in any of these assays.
# bCat nuc transl – modulators of beta-catenin nuclear translocation; HeLa beta-catenin nuclear translocation, immunofluorescence imaging; nuclear translocation activity, % at 5 µM; hit rate 0.3% among 190,000; AID 1665;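 active = nuclear translocation activity above 50% at 5 µM, with a well cell count of 50 or more; inconclusive = wells under 50 cells across six images, flagged as toxic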;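 note: per-cell ratio of nuclear to cytoplasmic median beta-catenin stain intensity; plate controls were DMSO negative control for no effect and GSK-3 inhibitor IX positive control for full effect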
#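 assay system = human HeLa cells, endogenous beta-catenin | times = compound treatment 24 h, 37°C, 5% CO2 | detection = Anti-beta-catenin immunofluorescence on PFA-fixed, Triton-permeabilized cells, DAPI nuclei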
# KCC2 mod – modulates chloride dependent transport by human KCC2 | KCC2 cells, thallium flux FluoZin-2 fluorescence | B-score of Tl+ flux slope (higher = more flux/activation; lower = inhibition) at 10 µM | hit rate 2.2% among 190,000 | AID 1456;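 active = thallium flux slope and its plate-corrected score both differing from the plate sample mean at a set confidence after two filtering rounds, in either direction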;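 note: slope of fluorescence scaled to starting intensity during 10 to 20 s after thallium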
# Target sequence (Q9H2X9 whole entry, looked up): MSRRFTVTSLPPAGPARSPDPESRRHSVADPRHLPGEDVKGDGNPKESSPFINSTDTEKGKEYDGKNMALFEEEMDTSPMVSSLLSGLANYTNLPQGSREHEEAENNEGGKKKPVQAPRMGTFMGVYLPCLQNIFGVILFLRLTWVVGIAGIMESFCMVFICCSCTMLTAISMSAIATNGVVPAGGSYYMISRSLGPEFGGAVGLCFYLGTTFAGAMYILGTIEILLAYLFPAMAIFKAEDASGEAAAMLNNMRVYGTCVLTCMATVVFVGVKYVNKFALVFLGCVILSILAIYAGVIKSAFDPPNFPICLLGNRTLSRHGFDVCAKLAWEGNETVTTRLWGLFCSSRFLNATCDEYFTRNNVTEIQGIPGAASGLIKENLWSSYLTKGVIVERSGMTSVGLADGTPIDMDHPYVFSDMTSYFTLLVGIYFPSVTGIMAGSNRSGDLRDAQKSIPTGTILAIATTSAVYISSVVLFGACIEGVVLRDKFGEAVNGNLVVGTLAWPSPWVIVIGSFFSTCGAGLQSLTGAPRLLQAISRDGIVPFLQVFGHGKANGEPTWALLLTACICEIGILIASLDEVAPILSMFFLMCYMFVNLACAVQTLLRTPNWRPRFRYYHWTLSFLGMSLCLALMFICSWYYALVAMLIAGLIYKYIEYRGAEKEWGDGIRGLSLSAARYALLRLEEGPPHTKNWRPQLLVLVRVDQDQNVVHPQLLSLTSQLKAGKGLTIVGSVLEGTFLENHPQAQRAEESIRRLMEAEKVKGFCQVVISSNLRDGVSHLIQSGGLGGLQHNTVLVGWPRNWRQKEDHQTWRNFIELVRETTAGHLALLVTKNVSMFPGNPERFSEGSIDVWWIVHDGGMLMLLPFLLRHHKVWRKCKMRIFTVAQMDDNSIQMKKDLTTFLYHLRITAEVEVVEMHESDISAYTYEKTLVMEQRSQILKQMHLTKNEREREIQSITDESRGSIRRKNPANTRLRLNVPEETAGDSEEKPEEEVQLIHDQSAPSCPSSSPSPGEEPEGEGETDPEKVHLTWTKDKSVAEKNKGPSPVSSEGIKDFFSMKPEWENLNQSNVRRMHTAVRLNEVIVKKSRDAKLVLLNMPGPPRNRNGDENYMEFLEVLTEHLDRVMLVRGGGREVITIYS
# WT yeast gro inh – growth inhibition of WT yeast, mitochondrial fusion screen. mitochondrial fusion phenotypic screen, WT strain. hit rate 2.1% among 190,000. AID 1362. inhibition, % at 10 µM; in the data active = inhibition above about 58%; tested in S. cerevisiae
# MT stabilize HCS – microtubule stabilizers in HeLa cells. HeLa tubulin immunostaining HCS, 24 h; share of cells brighter than vehicle mean+2SD. % tubulin-high responders, % at 10 µM. hit rate 0.83% among 200,000. AID 2205;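 active = plate Z-score above 3 for both tubulin-high and condensed-nucleus cell shares, with cell loss under 80%, at 10 µM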;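 note: anti alpha tubulin signal scored within the nucleus-defined area of each cell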
# Pf gametocyte – inhibitors of late stage P. falciparum gametocyte viability; P. falciparum stage V gametocytes, ATP luminescence, 24 h; inhibition, % at 10.9 µM; hit rate 0.065% among 150,000; AID 743093;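 active = inhibition above the mean plus 3 SD of compounds within the control limits, set per campaign, cut at about 38% in these data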;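 note: 0% = DMSO wells and 100% = medium only without gametocytes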
# KCC2 secondary – KCC2 (human) modulation, secondary assay. shares compounds with KCC2 mod. hit rate 15% among 3,700. AID 1713. HEK293-KCC2, thallium flux, FluoZin2 fluorescence; stronger effect = higher value. normalised thallium flux (F/F0 slope) at 10 µM;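 active = thallium flux slope above the same plate's solvent-only control mean plus 3 SD; inconclusive = the two replicate wells disagree; inactive = no significant difference from solvent-only control wells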
# KCC2 bumet counter – bumetanide-insensitive thallium flux in KCC2 cells with ouabain, counter-screen; HEK293-KCC2 + bumetanide/ouabain, thallium flux FluoZin2; stronger effect = higher value; AID 1714; hit rate 49% among 3,700; shares compounds with KCC2 mod; normalized thallium flux at 10 µM;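 active = thallium entry rate above the same plate's blocked-transporter control wells by more than 3 SD; inconclusive = the two repeat wells disagree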;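 note: raw slope of fluorescence over initial fluorescence between 10 and 20 s after thallium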
# KCC2 sec2 – confirmation of human KCC2 transport modulators. shares compounds with KCC2 mod. normalized thallium flux at 10 µM. HEK293-KCC2, thallium flux FluoZin2 fluorescence; actives lie on both sides; F/F0 rise rate, 10–20 s post-thallium. hit rate 23% among 3,700. AID 1715;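 active = thallium flux slope more than 3 SD above or below the plate's solvent-only control mean, mostly below; inconclusive = the two repeat wells disagreed; inactive = no significant shift from solvent-only controls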;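 note: raw slope with 0.1% DMSO as baseline and bumetanide as block control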
# HEK293 Tl flux – parental HEK flux effect, counter-screen | shares compounds with KCC2 mod | HEK293 parental cells, thallium flux FluoZin2, ouabain; baseline-ratio fluorescence slope, 10–20 s after thallium | thallium flux rate (normalised fluorescence) at 10 µM | hit rate 46% among 3,700;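 active = thallium flux rate significantly above the same plate's solvent-only control wells, beyond their mean plus 3 SD; inconclusive = the two replicate wells gave conflicting results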
# KCC2 ouabain – modulates human KCC2 on retest with ouabain | raw Tl+ flux slope (below DMSO = inhibition, above = activation) at 10 µM | shares compounds with KCC2 mod | hit rate 48% among 3,700 | HEK293-KCC2, thallium flux FluoZin2 fluorescence; bidirectional: low = inhibitor, high = activator;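 active = thallium flux slope beyond 3 SD from same-plate DMSO control mean in most replicates, usually higher, sometimes lower; inconclusive = repeat tests gave conflicting results; inactive = no significant difference from controls in most replicates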;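 note: slope of initial-normalized fluorescence between seconds 10 and 20 after thallium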
# HEK293 Tl flux2 – counter-screen for KCC2 modulators: effect in parental HEK293 cells; shares compounds with KCC2 mod; thallium flux FluoZin-2 fluorescence slope; thallium flux slope at 10 µM; hit rate 33% among 3,700;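 active = thallium flux slope above the same plate's solvent-control mean plus 3 SD in both duplicate wells; inconclusive = duplicate wells that disagreed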;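 note: run without ouabain in cells lacking the KCC2 cotransporter; slope of fluorescence scaled to its starting value between 10 and 20 s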
# Active calls of the source: *; ? = inconclusive; nt = not tested or not shown.
SMILES,bCat nuc transl,KCC2 mod,WT yeast gro inh,MT stabilize HCS,Pf gametocyte,KCC2 secondary,KCC2 bumet counter,KCC2 sec2,HEK293 Tl flux,KCC2 ouabain,HEK293 Tl flux2
O=C(OC(C(=O)NC1CCCC1)c1cccnc1)C1=Cc2ccccc2OC1 (stereo not given),0,-3.2*,14,3,-3,0.0084,?,0.033,0.0077,0.018,0.011
Cc1ccsc1C(=O)OCc1nc2ccccc2c(=O)[nH]1,2,nt,-3,2,nt,0.0099,0.0071,0.035,0.0079,0.02,?
CC(C)Cn1cc(C(=O)N2CCN(c3ccccn3)CC2)c2c3ccccc3n(C)c2c1=O,-4,nt,5,2,nt,0.009,0.0059,0.03,0.0068,0.034,0.01
Cn1c(=O)c2cc(S(=O)(=O)NCCC(=O)N3CC=C(c4ccccc4)CC3)ccc2n(C)c1=O,1,-0.4,15,4,nt,nt,nt,nt,nt,nt,nt
CCc1ccc2[nH]c3nc(SCC(=O)NNC(=O)c4ccc(C(C)(C)C)cc4)nnc3c2c1,0,nt,3,4,-4,nt,nt,nt,nt,nt,nt
Cc1nn(-c2ccc3ccccc3c2)c(=O)c2ccccc12,3,-1.8,3,3,nt,nt,nt,nt,nt,nt,nt
COc1ccccc1-n1cnc2cc(NCc3ccccc3O)ccc21,6,-0.51,nt,nt,9,nt,nt,nt,nt,nt,nt
O=C(NCc1cccnc1)C1c2ccccc2C(=O)N1C1CCCCCC1 (stereo not given),-2,-4.5*,5,5,nt,0.0099,0.0071,0.034,0.0088,0.023,?
O=C(/C=N/NC(=O)c1ccccc1Br)c1ccccc1,-6,8*,-5,2,19,0.0068,0.019*,0.031,0.02*,?,0.018*
C/C(=N\NC(=S)NC1CCCCC1)c1c(F)cccc1F,-6,22*,74*,3,-24,0.014*,0.066*,0.028,0.021*,0.046*,0.011*
Fc1cc(F)c2nc(Nc3nc4cc5c(cc4s3)OCO5)sc2c1,0,8.5*,23,4,10,0.0079,0.017*,0.036,0.013*,0.026*,0.016*
Cc1cc(N2CCN(c3ccccc3)CC2)nc(-c2ccccc2O)n1,nt,0.18,26,1,11,nt,nt,nt,nt,nt,nt
O=C(CC1SC(N2CCOCC2)=NC1=O)Nc1cc([N+](=O)[O-])ccc1Cl (stereo not given),-2,0.49,-14,4,17,nt,nt,nt,nt,nt,nt
O=C(c1ccc(COc2ccc(Cl)cc2)o1)N1N=C(C(F)F)CC1(O)C(F)F (stereo not given),0,-2,13,3,19,nt,nt,nt,nt,nt,nt
CCCCC(=O)Nc1nc(C)c(-c2csc(Nc3cc(Cl)ccc3OC)n2)s1,6,-1.2,6,3,2,nt,nt,nt,nt,nt,nt
O=S(=O)(NCc1csc(-c2ccccc2)n1)c1ccc(Cl)s1,nt,-5.7*,22,3,nt,0.0051,0.014*,0.022*,0.0068,0.016*,?
Cc1ccc(NS(=O)(=O)c2cccc([N+](=O)[O-])c2)nc1,-2,-0.74,8,3,7,nt,nt,nt,nt,nt,nt
CC(C)Cc1cc(C(=O)Nc2sc3c(c2C#N)CCCC3)no1,-5,4.1*,16,6,nt,0.012,0.019*,0.037,?,?,?
O=C(CSc1ncnc2c1oc1ccccc12)NCC1CCCO1 (stereo not given),nt,-0.89,nt,4,nt,nt,nt,nt,nt,nt,nt
[O-]/C(=C(\C(=S)NCc1ccccc1)[n+]1ccccc1)c1ccc(Cl)s1,-1,-0.62,-28,3,nt,nt,nt,nt,nt,nt,nt

# Screens from PubChem BioAssay.
